The source of these data is ChEMBL document CHEMBL1777792, “Synthesis and evaluation of indole-based new scaffolds for antimicrobial activities--identification of promising candidates” (Bioorg Med Chem Lett, 2011).

For experiment [1], the system named is Candida albicans. As to the kind of experiment: Antifungal activity against Candida albicans in yeast extract-peptone-glucose medium at 450 ug/ml after 48 hrs by disc diffusion assay in presence of […]. It is filed as functional. The method in brief: (§1)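 This is a C. albicans disc diffusion on YEPD agar containing rhodamine 6G, a substrate of the Cdr1p/Cdr2p ATP-dependent efflux pumps, to test for enhanced R6G toxicity. A set number of cells was spread, and 0.5 cm discs were spotted with compound solution or reference solvent. Plates were incubated at 30 °C and the zone diameter was measured.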

The test system of experiment [2] is Candida albicans. As to the kind of experiment: Antifungal activity against Candida albicans in yeast extract-peptone-glucose medium at 450 ug/ml after 48 hrs by disc diffusion assay in presence of 100 ug/ml of calcofluor white. It is filed as functional. Summed up:
(§2)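 C. albicans cells at a set number were spread on YEPD agar, either plain or containing the cell-wall disruptant named in the line (SDS, Congo red or calcofluor white). Compound solution, or the reference solvent as control, was spotted onto 0.5 cm discs placed on the lawn. Plates were incubated at 30 °C and the inhibition zone diameter was measured.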

In experiment [3] the test system is Candida albicans. As to the kind of experiment: Antifungal activity against Candida albicans in yeast extract-peptone-glucose medium at 450 ug/ml after 48 hrs by disc diffusion assay. It is filed as functional. The conditions noted are these: read-out: DIZ. Summed up: as §2
Experiment [4] relates to Candida albicans. As to the kind of experiment: Antifungal activity against Candida albicans in yeast extract-peptone-glucose medium at 450 ug/ml after 48 hrs by disc diffusion assay in presence of 150 ug/ml of congo red. It is filed as functional. The method in brief: as §2
Experiment [5] has as its system Escherichia coli. As to the kind of experiment: Antibacterial activity against Escherichia coli harboring ampicillin-resistance gene encoding plasmid at 450 ug/ml after 24 hrs by disc diffusion assay. The class given is functional. The conditions noted are these: read-out: DIZ. The method in brief: (§3)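 Disc diffusion used an E. coli strain carrying a plasmid that encodes an ampicillin-resistance gene. Inhibition zone diameters were recorded and compared against the corresponding solvent controls.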

Experiment [6] relates to Candida albicans. As to the kind of experiment: Antifungal activity against Candida albicans in yeast extract-peptone-glucose medium at 450 ug/ml after 48 hrs by disc diffusion assay in presence of 0.01% of sodium dodecylsulphate. The class given is functional. Particulars: read-out: DIZ. Summed up: as §2
Experiment [7] has as its system Candida albicans. As to the kind of experiment: Antifungal activity against Candida albicans in yeast extract-peptone-glucose medium at 375 ug/ml after 48 hrs by disc diffusion assay in presence of rhodamine 6G.
The test system of experiment [8] is Candida albicans. As to the kind of experiment: Antifungal activity against Candida albicans in yeast extract-peptone-glucose medium at 375 ug/ml after 48 hrs by disc diffusion assay in presence of 100 ug/ml of calcofluor white. The class given is functional. Summed up: as §2
Experiment [9] deals with Candida albicans. As to the kind of experiment: Antifungal activity against Candida albicans in yeast extract-peptone-glucose medium at 375 ug/ml after 48 hrs by disc diffusion assay in presence of 150 ug/ml of congo red. The class given is functional. The method in brief: as §2
In experiment [10] the test system is Candida albicans. As to the kind of experiment: Antifungal activity against Candida albicans in yeast extract-peptone-glucose medium at 375 ug/ml after 48 hrs by disc diffusion assay in presence of 0.01% of sodium dodecylsulphate. The conditions noted are these: read-out: DIZ. It is filed as functional. The method in brief: as §2
In experiment [11] the test system is Candida albicans. As to the kind of experiment: Antifungal activity against Candida albicans in yeast extract-peptone-glucose medium at 375 ug/ml after 48 hrs by disc diffusion assay. The class given is functional. Particulars: read-out: DIZ. The method in brief:
as §2

The subject of experiment [12] is Escherichia coli. As to the kind of experiment: Antibacterial activity against Escherichia coli harboring ampicillin-resistance gene encoding plasmid at 375 ug/ml after 24 hrs by disc diffusion assay. It is filed as functional. Particulars: read-out: DIZ. Summed up: as §3
The test system of experiment [13] is Candida albicans. As to the kind of experiment: Antifungal activity against Candida albicans in synthetic dextrose minimal medium after 48 hrs by ELISA based serial dilution method.
In experiment [14] the test system is Escherichia coli. As to the kind of experiment: Antibacterial activity against Escherichia coli harboring ampicillin-resistance gene encoding plasmid at 238 ug/ml after 24 hrs by disc diffusion assay. It is filed as functional. The conditions noted are these: read-out: DIZ. Summed up: as §3
The test system of experiment [15] is Candida albicans. As to the kind of experiment: Antifungal activity against Candida albicans in yeast extract-peptone-glucose medium at 238 ug/ml after 48 hrs by disc diffusion assay in presence of 150 ug/ml of congo red. It is filed as functional. Summed up:
as §2

Experiment [16] relates to Candida albicans. As to the kind of experiment: Antifungal activity against Candida albicans in yeast extract-peptone-glucose medium at 238 ug/ml after 48 hrs by disc diffusion assay in presence of […]. The class given is functional. The method in brief: as §1
Experiment [17] has as its system Candida albicans. As to the kind of experiment: Antifungal activity against Candida albicans in yeast extract-peptone-glucose medium at 238 ug/ml after 48 hrs by disc diffusion assay in presence of 0.01% of sodium dodecylsulphate. The class given is functional. Particulars: read-out: DIZ. The method in brief:
as §2

Experiment [18] concerns Candida albicans. As to the kind of experiment: Antifungal activity against Candida albicans in yeast extract-peptone-glucose medium at 238 ug/ml after 48 hrs by disc diffusion assay. The class given is functional. Particulars: read-out: DIZ. The method in brief:
as §2

Experiment [19] has as its system Candida albicans. As to the kind of experiment: Antifungal activity against Candida albicans in yeast extract-peptone-glucose medium at 545 ug/ml after 48 hrs by disc diffusion assay in presence of 150 ug/ml of congo red. The class given is functional. The method in brief:
(§4)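 C. albicans cells were spread at a set number over YEPD agar containing the additive named in the line. Discs 0.5 cm across were placed on the lawn and spotted with test compound solution or reference solvent. Plates were incubated at 30 °C. The inhibition zone diameter was measured in mm and compared with the solvent-control disc.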

Experiment [20] relates to Candida albicans. As to the kind of experiment: Antifungal activity against Candida albicans in yeast extract-peptone-glucose medium at 545 ug/ml after 48 hrs by disc diffusion assay in presence of 150 ug/ml of rhodamine 6G. It is filed as functional. Summed up:
as §4

The subject of experiment [21] is Candida albicans. As to the kind of experiment: Antifungal activity against Candida albicans in yeast extract-peptone-glucose medium at 545 ug/ml after 48 hrs by disc diffusion assay. The class given is functional. Particulars: read-out: DIZ. The method in brief:
as §2

Experiment [22] has as its system Escherichia coli. As to the kind of experiment: Antibacterial activity against Escherichia coli harboring ampicillin-resistance gene encoding plasmid at 545 ug/ml after 24 hrs by disc diffusion assay. The conditions noted are these: read-out: DIZ. The class given is functional. Summed up: as §3
In experiment [23] the test system is Candida albicans. As to the kind of experiment: Antifungal activity against Candida albicans in yeast extract-peptone-glucose medium at 545 ug/ml after 48 hrs by disc diffusion assay in presence of 100 ug/ml of calcofluor white. It is filed as functional. Summed up:
as §4

Experiment [24] concerns Candida albicans. As to the kind of experiment: Antifungal activity against Candida albicans in yeast extract-peptone-glucose medium at 545 ug/ml after 48 hrs by disc diffusion assay in presence of 0.01% of sodium dodecylsulphate. It is filed as functional. Particulars: read-out: DIZ. The method in brief:
as §2

Molecules are shown by their SMILES.

In the case of `O=C(C(=O)N1CCCCC1)c1cn(CCCCCn2cc(C(=O)C(=O)N3CCCCC3)c3ccccc32)c2ccccc12`, the results for the “diameter of the inhibition zone (DIZ)” value with Candida albicans [1], in the experiment on Candida albicans [2] and in the experiment with Candida albicans [4] were 6.5 mm, 6.5 mm and 7 mm, respectively. Moreover, the zone of inhibition at 450 µg/mL in the experiment with Candida albicans [3] came to 6 mm; in the experiment with Escherichia coli [5] it was 8.5 mm; with Candida albicans [6], 6.5 mm.

Turning to `O=C(C(=O)N1CCOCC1)c1cn(CCCCCn2cc(C(=O)C(=O)N3CCOCC3)c3ccccc32)c2ccccc12`, the “diameter of the inhibition zone (DIZ)” value is reported as 8 mm in the experiment on Candida albicans [7], 7.5 mm in the experiment on Candida albicans [8] and 7 mm with Candida albicans [9]. Also, the zone of inhibition at 375 µg/mL came to 7 mm in the experiment with Candida albicans [10], 7.5 mm in the experiment with Candida albicans [11] and 8.5 mm in the experiment with Escherichia coli [12]. This molecule also displayed an IC50 in the experiment on Candida albicans [13] of 340 µM.

In the case of `O=C(C(=O)N1CCCCC1)c1cn(CCCCCCn2cc(C(=O)C(=O)N3CCCCC3)c3ccccc32)c2ccccc12`, the zone of inhibition at 238 µg/mL in the experiment on Escherichia coli [14] came out at 7.5 mm; in the experiment with Candida albicans [17] it was 6.5 mm; with Candida albicans [18], 6.5 mm. For the same molecule, the results for the “diameter of the inhibition zone (DIZ)” value in the experiment on Candida albicans [15] and in the experiment with Candida albicans [16] were 6 mm and 5.5 mm, respectively.

Turning to `O=C(C(=O)N1CCCC1)c1cn(CCCCCCn2cc(C(=O)C(=O)N3CCCC3)c3ccccc32)c2ccccc12`, the “diameter of the inhibition zone (DIZ)” value with Candida albicans [19] is 10.5 mm; in the experiment with Candida albicans [20] it was 12.5 mm; with Candida albicans [23] it was 11 mm. The zone of inhibition at 545 µg/mL was 14.5 mm in the experiment on Candida albicans [21], 11.5 mm in the experiment with Escherichia coli [22] and 15.5 mm in the experiment with Candida albicans [24].
